According to the array DNA melting data of Ke et al. (doi:10.1101/2024.01.08.574731):

Experiments:
[1] = melting temperature; fluorescence melt of hairpins on a sequencing array, two-state fit, raised by 9.35 °C to match UV melts; conditions: sodium 0.088 M
Procedure, shortened: (§1)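 To match UV melts, fitted temperatures were raised by 9.35 °C. These fits were bootstrapped two-state models that gave melting temperature and folding enthalpy, combined by inverse variance over four replicates. The input was normalised Cy3 fluorescence of library hairpins with annealed Cy3 and quencher oligos on a sequenced MiSeq flow cell, imaged in 50 mM Na-HEPES pH 8.0, 25 mM NaCl in 2.5 °C steps up to 60 °C.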

[2] = folding enthalpy; higher = less favourable; fluorescence melt of hairpins on a sequencing array, two-state fit; conditions: sodium 0.088 M
Procedure, shortened: as §1

Sequence	Tm [1] [°C]	folding enthalpy [2] [kcal/mol]
GATCTGGGGCAGATC ((((((...))))))	46.5	-29.4
GATCTGGGGCCAGATC ((((((....))))))	50.5	-47.6
GATCTGGGTCCAGATC ((((((....))))))	52.7	-42.5
GATCTGGTCCAGATC ((((((...))))))	50.8	-33.4
GATCTGGTCCCAGATC ((((((....))))))	54.1	-39.6
GATCTGGTCGCAGATC ((((((....))))))	52.4	-24.9
GATCTGGTGGCAGATC ((((((....))))))	50.1	-33.9
GATCTGGTTACAGATC ((((((....))))))	59.1	-40.1
GATCTGTAATCAGATC ((((((....))))))	48.2	-37.6
GATCTGTACCCAGATC ((((((....))))))	47.5	-36.4
GATCTGTAGGCAGATC ((((((....))))))	51.9	-45
GATCTGTATACAGATC ((((((....))))))	54.3	-40.8
GATCTGTATCCAGATC ((((((....))))))	47.4	-40.3
GATCTGTATTCAGATC ((((((....))))))	50.4	-36.3
GATCTGTCACAGATC ((((((...))))))	50.6	-36.2
GATCTGTCCCCAGATC ((((((....))))))	47.9	-37.5
GATCTGTCCGCAGATC ((((((....))))))	52.9	-43.6
GATCTGTCCTCAGATC ((((((....))))))	51	-46.8
GATCTGTCGCCAGATC ((((((....))))))	50.1	-37.6
GATCTGTCTTCAGATC ((((((....))))))	51.4	-38.7
GATCTGTGAGCAGATC ((((((....))))))	55	-40
GATCTGTGGCCAGATC ((((((....))))))	50.4	-33.9
GATCTGTTATCAGATC ((((((....))))))	50.7	-39.8
GATCTGTTCTCAGATC ((((((....))))))	51.5	-41.3

Sequence	Tm [1] [°C]	folding enthalpy [2] [kcal/mol]
GATCTTAACTAAGATC ((((((....))))))	44	-32.5
GATCTTAATAAAGATC ((((((....))))))	40.9	-28.5
GATCTTAATGAAGATC ((((((....))))))	39.5	-27.5
GATCTTAGCAAAGATC ((((((....))))))	42.4	-30.9
GATCTTAGCTAAGATC ((((((....))))))	48.5	-43.9
GATCTTAGTCAAGATC ((((((....))))))	42.2	-31.4
GATCTTATATAAGATC ((((((....))))))	44.9	-34.1
GATCTTATCAAGATC ((((((...))))))	46	-29.7
GATCTTATGAAAGATC ((((((....))))))	40.6	-30.6
GATCTTCACGAAGATC ((((((....))))))	49.2	-40.1
GATCTTCACTAAGATC ((((((....))))))	43.9	-29.7
GATCTTCATAAGATC ((((((...))))))	43.4	-28.4
GATCTTCATGAAGATC ((((((....))))))	51.1	-43.4
GATCTTCCCGAAGATC ((((((....))))))	49.4	-40.8
GATCTTCCGGAAGATC ((((((....))))))	53.1	-55.2
GATCTTCGTTAAGATC ((((((....))))))	43	-32.2
GATCTTCTACAAGATC ((((((....))))))	41.9	-30.3
GATCTTCTATAAGATC ((((((....))))))	43.5	-30.3
GATCTTCTGTAAGATC ((((((....))))))	43.1	-34.7
GATCTTCTTAAAGATC ((((((....))))))	46	-32.7
GATCTTCTTTAAGATC ((((((....))))))	43.3	-38
GATCTTGAACAAGATC ((((((....))))))	49.2	-34.8
GATCTTGACAAAGATC ((((((....))))))	52.7	-44
GATCTTGATGAAGATC ((((((....))))))	44.1	-23.4

Sequence	Tm [1] [°C]	folding enthalpy [2] [kcal/mol]
GATCTTGCATAAGATC ((((((....))))))	50.9	-39.9
GATCTTGCCAAGATC ((((((...))))))	47.5	-26.1
GATCTTGCGTAAGATC ((((((....))))))	43.6	-39.6
GATCTTGCTAAAGATC ((((((....))))))	53.2	-38.1
GATCTTGCTAAGATC ((((((...))))))	45.4	-31.8
GATCTTGTAAAGATC ((((((...))))))	53.8	-43.5
GATCTTGTCAAAGATC ((((((....))))))	54.8	-41.9
GATCTTGTGGAAGATC ((((((....))))))	41.3	-29.4
GATCTTTAACAAGATC ((((((....))))))	38.1	-32.6
GATCTTTCGGAAGATC ((((((....))))))	43.9	-33.4
GATCTTTCTCAAGATC ((((((....))))))	42.6	-33.4
GATCTTTGACAAGATC ((((((....))))))	39.4	-25.1
GATCTTTGATAAGATC ((((((....))))))	42.6	-25.5
GATCTTTGTGAAGATC ((((((....))))))	47.7	-41.7
GATCTTTGTTAAGATC ((((((....))))))	44	-33.6
GATCTTTTGAAGATC ((((((...))))))	43.6	-27.8
GATCTTTTTCAAGATC ((((((....))))))	42.3	-33.6
GATGAAGAAATTCATC ((((((....))))))	43.3	-24.9
GATGACACGAAAGTGATC (((..(((....))))))	30.9	-11.4
GATGACGAAAGTCATC ((((((....))))))	67.4	-36.3
GATGACGGAAACGTTATC (((.(((....))).)))	46.2	-29.6
GATGAGCGAAAGCTGATC (((.(((....))).)))	45.9	-22.1
GATGATGCGAAAGCAATC (((..(((....))))))	37.6	-13.7
GATGCAGGAAACTACATC ((((.((....)).))))	36.4	-30.7

Sequence	Tm [1] [°C]	folding enthalpy [2] [kcal/mol]
GATGCAGGAAACTGTATC (((.(((....))).)))	44.9	-33.5
GATGCAGGAAACTGTGTC ((..(((....)))..))	35.5	-27.1
GATGCCGAAAGGCAAATC ((((((....)))..)))	35.4	-10.4
GATGCCGAAAGGCACATC ((((((....)))..)))	33.3	-8.64
GATGCCGAAAGGCGCATC ((((((....)))..)))	32.6	-9.01
GATGCCGAAAGGCTAATC ((((((....)))..)))	30.1	-9.64
GATGCCGAAAGGCTCATC ((((((....)))..)))	32.7	-10.4
GATGCCGGAAACGGCACC (.(((((....))))).)	44.5	-9.72
GATGCCGGAAACGGCGTC ((.((((....)))).))	62.6	-21.2
GATGCGCGAAAGCGAATC (((.(((....))).)))	57.2	-22.3
GATGCGCGAAAGCGGATC (((.(((....))).)))	64.5	-30.6
GATGCTGGAAACAGTGTC ((..(((....)))..))	37.8	-26.2
GATGGACCGAAAGGTATC (((..(((....))))))	26.8	-11.1
GATGGAGGAAACTCCACC (.(((((....))))).)	34.1	-16.3
GATGGAGGAAACTCCATC (((((((....)))))))	59	-38.5
GATGGCCGAAAGGCTATC (((.(((....))).)))	57.5	-27.8
GATGGCGAAAGCCAAATC ((((((....)))..)))	33.9	-9.36
GATGGCGAAAGCCCATC ((((((....))).)))	52.4	-16.6
GATGGCGAAAGCCGGATC ((((((....)))..)))	37	-10.2
GATGGCGGAAACACCATC (((((.(....).)))))	47.2	-34.3
GATGGGCGAAAGCCGATC (((.(((....))).)))	52.7	-18.8
GATGGTGGAAACACTGTC ((..(((....)))..))	35.8	-15.5
